NPY Y2 blocker – NPY-Y2 (human) receptor antagonism. 140,000 compounds, 0.99% hits. P49146. inhibition, % at 2.7 µM. NPY-Y2 expressing cells, antagonist mode;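 further: 0% = vehicle with agonist challenge and 100% = reference antagonist with challenge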
NPY Y1 blocker – NPY-Y1 (human) receptor antagonism; HEK293-CNG Y1 cells, membrane potential fluorescence; NPY at EC95, then isoproterenol; P25929; AID 1040; inhibition, % at 3.6 µM; 200,000 compounds, 1% hits;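 active means inhibition above the campaign mean inhibition of all tested compounds plus 3 SD, cut at about 20% in these data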;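 further: 0% = DMSO wells given NPY plus isoproterenol and 100% = isoproterenol alone without NPY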
Target sequence (P25929 whole entry, looked up): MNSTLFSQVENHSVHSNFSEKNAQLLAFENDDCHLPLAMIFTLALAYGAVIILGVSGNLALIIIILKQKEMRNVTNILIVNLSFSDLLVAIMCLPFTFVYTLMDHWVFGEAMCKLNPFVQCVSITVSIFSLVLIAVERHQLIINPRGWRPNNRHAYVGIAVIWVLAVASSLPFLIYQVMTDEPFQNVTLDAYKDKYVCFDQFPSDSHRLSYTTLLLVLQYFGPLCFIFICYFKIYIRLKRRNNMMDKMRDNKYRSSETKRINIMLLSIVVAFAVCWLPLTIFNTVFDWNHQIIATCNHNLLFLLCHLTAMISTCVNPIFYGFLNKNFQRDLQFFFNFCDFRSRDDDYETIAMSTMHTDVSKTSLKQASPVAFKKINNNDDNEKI
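Benchmarks – high control isoproterenol alone, low control NPY with isoproterenol · Material – HEK293 Y1/CNG channel cell line · Times – dye 3 h, compound 60 min room temperature, stimulation 45 min · Probe or stimulus – NPY (25 nM), isoproterenol (1 µM), Ro 20-1724 (25 µM) · Evaluation – % inhibition of NPY effect · Signal – fluorescence, membrane potential probe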
NPY1 pot ag – potentiates or activates human NPY-Y1 receptor; NPY-Y1 expressing cells, potentiator/agonist activation; AID 1304; activation, % at 3.6 µM; 220,000 compounds, 0.37% hits; in the data active means activation above about 33%, passing the limit was not always enough;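 further: cells stimulated with NPY at EC10 then isoproterenol at EC100; 0% = low agonist plus stimulus and 100% = saturating agonist plus stimulus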
NPY-Y2 PAM-ag – potentiates or activates human NPY-Y2 receptor; cells expressing NPY-Y2, potentiator/agonist read-out; activation, % at 3.6 µM; 220,000 compounds, 0.45% hits; AID 1359; in the data active means activation above about 27%;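 further: cells stimulated with NPY near EC25 plus isoproterenol at EC100; 0% = vehicle plus submaximal agonist and 100% = vehicle plus saturating agonist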
NPY-Y1 ant conf – confirmation of human neuropeptide Y receptor Y1 antagonists | AID 1254 | HEK293-CNG NPY-Y1, membrane potential fluorescence, cAMP; NPY challenge against isoproterenol-raised cAMP | shares compounds with NPY Y1 blocker | inhibition, % at 3.6 µM | 1,200 compounds, 21% hits; in the data active means inhibition above about 20%;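 further: 0% = vehicle with agonist plus stimulus and 100% = stimulus alone without agonist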
NPY-Y2 antag ct – counter-screen for NPY-Y1 antagonists: human NPY-Y2 antagonism; shares compounds with NPY Y1 blocker; HEK293 NPY-Y2 CNG membrane potential fluorescence; cells given NPY, then isoproterenol; inhibition, % at 3.6 µM; 1,200 compounds, 28% hits;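 further: 0% = DMSO with agonist challenge and 100% = reference antagonist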
Active calls of the source: *; / = no result given. Only some compounds are listed: those with a hit (about 1.8% of all), similar ones and a draw of the others. Unless noted, no stated cut-off is given here; in the data, active means inhibition above about 17%; inactive means the rest.

SMILES	NPY Y2 blocker	NPY Y1 blocker	NPY1 pot ag	NPY-Y2 PAM-ag	NPY-Y1 ant conf	NPY-Y2 antag ct
Cc1cccc(C2c3[nH]c4ccccc4c3CCN2Cc2cccn2-c2ncccn2)c1 (stereo not given)	/	32*	-23	-4	14	14
CC(=O)N/C(=C/c1ccc(OS(=O)(=O)c2ccc(C)cc2)cc1)C(=O)Nc1ccc(C(=O)O)cc1	/	/	-10	5	/	/
CC(NCc1ccc(-c2ccccc2)cc1)C(O)c1ccccc1 (stereo not given)	10	20*	-78	-28	18	29*
CC(C)(C)c1ccc(OCC(O)CNC(=O)c2ccccc2C(=O)O)cc1 (stereo not given)	6	16	-54	-11	/	/
Cc1ccc2c(c1)C1CN(C)CCC1N2Sc1ccccc1[N+](=O)[O-] (stereo not given)	/	/	4	-1	/	/
COc1cccc(CC2(CO)CCCN(Cc3c(C)cc(C)cc3-n3cccn3)C2)c1 (stereo not given)	/	38*	-37	-39	24*	20*
C#CCNC(=O)/C=C/c1ccc(C)cc1	2	5	-1	3	/	/
Cc1cc(NC(=O)c2cc(-c3ccc(C)s3)nc3ccccc23)no1	6	4	-18	-28	/	/
CCSc1nc(C2CC2)cc(-c2ccco2)c1C#N	5	7	-14	-4	/	/
Cc1csc(NC(=O)c2cc(-c3ccccc3)nc3ccccc23)n1	13	22*	-105	-30	19	12
O=C(Nc1ccccc1)C1=C[C@H](c2csc3ccccc23)C[C@H](OCc2ccc(CO)cc2)O1	/	26*	-3	-15	9	8
CC(Nc1cccnc1)=C(C#N)C#N	/	4	1	3	/	/
O=C(NC1CCCCC1)C(c1ccncc1)N(Cc1ccc2c(c1)OCO2)C(=O)C(F)(F)F (stereo not given)	9	21*	-20	-4	9	5
CC(=O)NC1C(=O)N(Cc2ccccc2)c2ccc(Br)cc21 (stereo not given)	/	/	-5	-12	/	/
CCCN(CC1CC1)C(=O)CSc1ncnc2sccc12	/	1	1	-5	/	/
O=C(NCc1nc(-c2ccccc2)no1)c1ccc2c(c1)OCO2	6	22*	-34	-3	13	10
FC(F)(F)COc1ccc(-c2nnc(SCc3ccccc3)o2)cn1	/	/	-33	0	/	/
Cc1ccc(-c2cc(C(=O)Nc3cc(C)on3)c3ccccc3n2)c(C)c1	9	35*	-115	-41	29*	51*
Cc1ccccc1CC1(CO)CCCN(C(=O)c2ccccc2N(C)C)C1 (stereo not given)	/	28*	13	-7	5	6
Cc1c(NC(=O)/C(C#N)=C/c2ccc(-c3cccc(Cl)c3)o2)c(=O)n(-c2ccccc2)n1C	15	26*	13	2	11	6
CCC(C)(C)n1nnnc1C(c1ccc(C)cc1)N1CCSCC1 (stereo not given)	16	24*	13	-14	13	5
Cc1ccc(N(CC(=O)N/N=C/c2cccc(Br)c2)S(C)(=O)=O)cc1	3	-1	23	18	/	/
Cc1[nH]n(-c2ccccc2)c(=O)c1/C=N/O	5	58*	6	-15	1	3
CCOc1ccc(-n2c(-c3ccccc3)c[n+]3c2CCCCC3)cc1	15	24*	-36	12	14	17*
CCCCc1nc2ccc(S(=O)(=O)O)cc2[nH]1	/	/	-8	6	/	/
SMILES	NPY Y2 blocker	NPY Y1 blocker	NPY1 pot ag	NPY-Y2 PAM-ag	NPY-Y1 ant conf	NPY-Y2 antag ct
COc1ccc(Nc2ccc(C(N)=O)cc2[N+](=O)[O-])cc1	/	5	9	6	/	/
CCN(CC)S(=O)(=O)c1cccc2cccnc12	-2	1	10	3	/	/
CCCCCCCn1c2c(c(=N)c3c1CCC3)CCCC2	/	80*	-60	-37	57*	43*
Cc1nn(-c2ccccc2)c2sc(C(=O)O)cc12	13	25*	-52	-19	22*	15
CCN1CCN(c2oc(/C=C/c3ccccc3)nc2C#N)CC1	/	/	-16	-6	/	/
O=C(c1ccc(Br)o1)N(Cc1ccccc1)Cc1ccccc1	14	20*	-14	-16	7	5
CC1CCC(C(C)C)C(OC(=O)Cn2c(-c3ccc(Br)cc3)[n+](C)c3ccccc32)C1 (stereo not given)	/	44*	-11	-13	37*	41*
CN(C)CCOc1ncnc2c1oc1ccccc12	2	-1	-6	-14	/	/
COc1cccc2cc(/C(=N/O)c3ccccc3)oc12	/	14	-22	-5	/	/
CCCOC(=O)C(C)n1c(-c2ccccc2)nc2ccccc2c1=O (stereo not given)	14	33*	-58	-66	13	11
COc1cc(C(=O)N/N=C/c2sccc2C)cc(OC)c1OC	/	50*	1	-5	3	12
COc1ccc(NCC(=O)n2c(C)c(C)c3ccccc32)cc1OC	/	/	5	-7	/	/
CCCCC(=O)Nc1ccccc1N1CCOCC1	/	3	-12	11	/	/
Cc1ccccc1CN(C)C(C)C(=O)Nc1ccccc1F (stereo not given)	/	23*	-1	-16	17	8
CN(C)S(=O)(=O)c1cccc(C(=O)Nc2ccc(S(=O)(=O)N3CCCC3)cc2)c1	/	-4	9	19	/	/
COCCNc1nc2nonc2nc1N(C)Cc1cccc2cnccc12	/	27*	1	-8	2	1
Clc1ccc(CNc2nc(CN3CCOCC3)nc3scc(-c4ccccc4)c23)cc1	13	22*	-43	-23	22*	18*
O=C(CN1CCN(C2CCCCC2)CC1)Nc1ccccc1-c1ccccc1	17	21*	-36	-15	6	12
O=C(Cc1ccccc1)Nc1c2c(nn1-c1cccc(Cl)c1)CS(=O)(=O)C2	9	22*	-13	-16	17	8
COc1cc(NC2c3ncccc3C(=O)N2Cc2ccco2)cc(OC)c1OC (stereo not given)	/	13	-2	-2	/	/
Cc1cc(NC(=O)c2cc3n(n2)C(C(F)(F)F)CC(c2ccc(Cl)c(Cl)c2)N3)no1 (stereo not given)	3	21*	20	11	0	4
COCCCNC(=O)C1CCN(C(=O)c2cc3sccc3n2Cc2ccc(F)cc2)CC1	0	-2	18	9	/	/
C=CCN(C(=O)CNC(=O)c1cccs1)C(C(=O)NC1CCCCC1)c1cccnc1 (stereo not given)	/	3	11	12	/	/
COc1ccc2nc(-c3ccc(Cl)cc3)cc(C(=O)O)c2c1	/	/	-3	4	/	/
[O-]/[N+](=C/c1cccnc1)c1ccc(Br)cc1	0	-2	21	13	/	/
O=C(Nc1ccc(N2CCOCC2)cc1)c1ccc(S(=O)(=O)NCc2ccco2)cc1	/	/	-16	-4	/	/
O=C(Nc1ccc(CN2CCOCC2)cc1)c1ccc(-c2ccc(Br)cc2)o1	13	31*	-60	-39	12	21*
